The values that follow come from ChEMBL document CHEMBL1148831, “1,3-disubstituted ureas functionalized with ether groups are potent inhibitors of the soluble epoxide hydrolase with improved pharmacokinetic properties” (J Med Chem, 2007).

The nature of data set [1]: Stability in human liver microsomes at 100 uM after 1 hr. The format is ADME, Microsome. Conditions: read-out: Stability.
Data set [2] in a line: Elimination half life in dog at 0.3 mg/kg, po. On the set-up: dose 0.3 mg/kg, route oral. Conditions: in vivo. It is filed as ADME, organism-based, Canis lupus familiaris. The procedure, abridged: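 Oral gavage at 0.3 mg/kg in 3 ml tristerate at body temperature. Plasma assayed by LC/MS/MS. t1/2 from noncompartmental fit, minutes, at least three animals.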
Data set [3] is described as follows: Partition coefficient, log P of the compound. The format is physicochemical. Conditions: octanol/water.
Data set [4] in a line: Elimination half life in rat at 5 mg/kg, po. It is filed as ADME, organism-based. Conditions: in vivo. Also on record: dose 5 mg/kg, route oral. The procedure, abridged:
(§1)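 Rodents dosed by oral gavage at 5 mg/kg in oleic oil solution (0.1 mL mice, 1 mL rats). Whole blood (10 μL) sampled at 0, 0.5, 1, 2, 4, 6, 8 and 24 h and analysed by LC/MS/MS. Elimination t1/2 (min) from noncompartmental fit of concentration-time data, averaged over at least three animals.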

A short description of data set [5]: Stability in human liver S9 fraction at 100 uM after 1 hr. Conditions: read-out: Stability. It is filed as ADME, subcellular. The procedure, abridged:
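Human liver microsomes (0.125 mg protein) or S9 (0.056 mg) in 0.1 M sodium phosphate pH 7.4, preincubated 5 min at 37°C. Compound added from 100 μM stock (final 1.0 μM). Started with NADPH-generating system (NADP, glucose 6-phosphate, G6PDH, MgCl₂), shaken 60 min at 37°C, stopped with cold ethanol with internal standard. Percent remaining vs 0-min ethanol-quenched control.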

Data set [6] can be described thus: Elimination half life in mouse at 5 mg/kg, po. It is filed as ADME, organism-based. Also on record: dose 5 mg/kg, route oral. Conditions: in vivo. The procedure, abridged: as §1

For orientation: half-life means how long it takes for the measured level to halve. Low values mean rapid decline, high ones slow decline. In general, logP refers to the decadic logarithm of the partition coefficient of the neutral form, usually between octanol and water. A lower logP goes with lower lipophilicity.

Where only a bound is given, the exact number is not on record here.

In the case of `CCCCOCCCCCNC(=O)NC12CC3CC(CC(C3)C1)C2`, the remaining at 1 h, 100 µM in data set [1] came to 25%. Besides, the half-life in data set [2] was found to be 2.17 h. The compound also gave a logP in data set [3] of 5.

Take `CCOCCOCCOc1ccc(NC(=O)NC23CC4CC(CC(C4)C2)C3)cc1`: the values for the half-life in data set [4] and in data set [2] were 9.67 h and 5.33 h, respectively. Also, the logP in data set [3] was found to be 3.9. Besides, in data set [5], the remaining at 1 h, 100 µM was determined as 70%.

For the compound `O=C(NCCCCCOCCCN1CCOCC1)NC12CC3CC(CC(C3)C1)C2`, the results for the half-life in data set [4], in data set [2] and in data set [6] were 3.33 h, 1.5 h and 0.25 h, respectively. The results for the remaining at 1 h, 100 µM in data set [1] and in data set [5] were 89% and 34%, respectively. This compound had a logP in data set [3] of 2.4.

Regarding `CS(=O)(=O)NCCCCCOCCCCCNC(=O)NC12CC3CC(CC(C3)C1)C2`, in data set [1], the remaining at 1 h, 100 µM was 59%.

As for `O=C(NCCCCCOCCOCCOCC(F)(F)F)NC12CC3CC(CC(C3)C1)C2`, the remaining at 1 h, 100 µM is 39% in data set [1] and 1.1% in data set [5].

With `CS(=O)(=O)NCCOCCOCCCCCNC(=O)NC12CC3CC(CC(C3)C1)C2`, the remaining at 1 h, 100 µM in data set [1] was 42%; in data set [5], 12%.

`CCCCCOC1CCC(NC(=O)NC23CC4CC(CC(C4)C2)C3)CC1` (stereo unspecified): the values for the half-life in data set [4], in data set [2] and in data set [6] were 2 h, 2 h and 2.83 h, respectively. Moreover, the remaining at 1 h, 100 µM in data set [1] was determined as 22%. Moreover, in data set [3], the logP is greater than 5.

Turning to `CCCOCCCOCCCCCNC(=O)NC12CC3CC(CC(C3)C1)C2`, in data set [1], the remaining at 1 h, 100 µM came to 6.8%.

Regarding `CCOCCOCCOC1CCC(NC(=O)NC23CC4CC(CC(C4)C2)C3)CC1` (stereo unspecified), the results for the half-life in data set [4], in data set [2] and in data set [6] were 2.5 h, 1.5 h and 2.67 h, respectively. Moreover, the results for the remaining at 1 h, 100 µM in data set [1] and in data set [5] were 91% and 79%, respectively. In data set [3], this compound gave a logP of 2.9.

Regarding `O=C(Nc1ccc(OCCCN2CCOCC2)cc1)NC12CC3CC(CC(C3)C1)C2`, the values for the remaining at 1 h, 100 µM in data set [1] and in data set [5] were 93% and 97%, respectively. The half-life in data set [2] stood at 2.17 h. In data set [3], this compound gave a logP of 2.9.

Consider `CCCCC(C)OCCCCCNC(=O)NC12CC3CC(CC(C3)C1)C2` (stereo unspecified), for which, in data set [1], the remaining at 1 h, 100 µM stood at 12%.

For the compound `COCCOCCOCCOCCCCCNC(=O)NC12CC3CC(CC(C3)C1)C2`, the remaining at 1 h, 100 µM in data set [1] was 54%; in data set [5], 14%.

`CCOCCOCCOCCCCCNC(=O)NC12CC3CC(CC(C3)C1)C2`: the values for the half-life in data set [4] and in data set [2] were 0.65 h and 3 h, respectively. In addition, the figures for the remaining at 1 h, 100 µM in data set [1] and in data set [5] were 30% and 11%, respectively. The lipophilicity (logP) in data set [3] worked out at 3.6.

For the compound `O=C(NC1CCC(OCCCN2CCOCC2)CC1)NC12CC3CC(CC(C3)C1)C2` (stereo unspecified), the half-life in data set [4] was 1.83 h; in data set [2], 2.17 h; in data set [6] it was 1.33 h. The remaining at 1 h, 100 µM is 92% in data set [1] and 81% in data set [5]. The compound also displayed a logP in data set [3] of 2.2.

Consider `CCOCCOCCOCCCCCNC(=O)CC12CC3CC(CC(C3)C1)C2`, for which the remaining at 1 h, 100 µM in data set [1] stood at 5%.

On to `CCOCCOCCOCCCCCCC(=O)NC12CC3CC(CC(C3)C1)C2`, for which the remaining at 1 h, 100 µM in data set [1] was 32%; in data set [5], 5%.

Turning to `CCc1ccc(OCCOCCOCCCCCNC(=O)NC23CC4CC(CC(C4)C2)C3)cc1`, the remaining at 1 h, 100 µM in data set [1] is 21%.

For `CCOCCOCCOc1cccc(NC(=O)NC23CC4CC(CC(C4)C2)C3)c1`, the remaining at 1 h, 100 µM in data set [1] came to 56%; in data set [5], 9%.

Regarding `CCCC(C)COCCCCCNC(=O)NC12CC3CC(CC(C3)C1)C2` (stereo unspecified), the remaining at 1 h, 100 µM in data set [1] came to 12%.

Consider `CCCOCCCCOCCCCCNC(=O)NC12CC3CC(CC(C3)C1)C2`, for which the remaining at 1 h, 100 µM in data set [1] was found to be 7.5%.
